In ChEMBL document CHEMBL4715736, “Identification of anticancer agents based on the thieno[2,3-b]pyridine and 1H-pyrazole molecular scaffolds” (2016):

Experiments:
Format in all cases: functional
[1] = tested on: NCI-H322M; assay: Growth inhibition of human NCI-H322M cells assessed as cell growth at 0.01 uM incubated for 48 hrs by sulforhodamine B assay relative to control; conditions: read-out: Activity
[2] = tested on: HCT-116; assay: Growth inhibition of human HCT-116 cells assessed as cell growth at 0.01 uM incubated for 48 hrs by sulforhodamine B assay relative to control; conditions: read-out: Activity
[3] = tested on: SNB-19; assay: Growth inhibition of human SNB-19 cells assessed as cell growth at 0.01 uM incubated for 48 hrs by sulforhodamine B assay relative to control; conditions: read-out: Activity
[4] = tested on: OVCAR-3; assay: Growth inhibition of human OVCAR-3 cells assessed as cell growth at 0.01 uM incubated for 48 hrs by sulforhodamine B assay relative to control; conditions: read-out: Activity
[5] = tested on: 786-0; assay: Growth inhibition of human 786-0 cells assessed as cell growth at 0.01 uM incubated for 48 hrs by sulforhodamine B assay relative to control; conditions: read-out: Activity
Outline: (§1)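 NCI Developmental Therapeutics Program NCI60 panel. Compounds that were active in the 10 µM one-dose screen went on to dose–response testing. Growth at each concentration is expressed relative to untreated control (100%). GI50 (concentration giving 50% of maximal inhibition of proliferation) and TGI (concentration giving total growth inhibition) were derived from the curves.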

[6] = tested on: PC-3; assay: Growth inhibition of human PC-3 cells assessed as cell growth at 0.01 uM incubated for 48 hrs by sulforhodamine B assay relative to control; conditions: read-out: Activity
[7] = tested on: MCF7; assay: Growth inhibition of human MCF7 cells assessed as cell growth at 0.01 uM incubated for 48 hrs by sulforhodamine B assay relative to control; conditions: read-out: Activity
[8] = tested on: Hs-578T; assay: Growth inhibition of human Hs-578T cells assessed as cell growth at 0.01 uM incubated for 48 hrs by sulforhodamine B assay relative to control; conditions: read-out: Activity
[9] = tested on: HOP-62; assay: Growth inhibition of human HOP-62 cells assessed as cell growth at 0.1 uM incubated for 48 hrs by sulforhodamine B assay relative to control; conditions: read-out: Activity
[10] = tested on: SN12C; assay: Growth inhibition of human SN12C cells assessed as cell growth at 0.1 uM incubated for 48 hrs by sulforhodamine B assay relative to control; conditions: read-out: Activity
[11] = tested on: MDA-MB-231; assay: Growth inhibition of human MDA-MB-231 cells assessed as cell growth at 0.1 uM incubated for 48 hrs by sulforhodamine B assay relative to control; conditions: read-out: Activity
[12] = tested on: NCI-H522; assay: Growth inhibition of human NCI-H522 cells assessed as cell growth at 1 uM incubated for 48 hrs by sulforhodamine B assay relative to control; conditions: read-out: Activity
[13] = tested on: KM12; assay: Growth inhibition of human KM12 cells assessed as cell growth at 1 uM incubated for 48 hrs by sulforhodamine B assay relative to control; conditions: read-out: Activity
[14] = tested on: SW-620; assay: Growth inhibition of human SW-620 cells assessed as cell growth at 1 uM incubated for 48 hrs by sulforhodamine B assay relative to control; conditions: read-out: Activity
[15] = tested on: SF-268; assay: Growth inhibition of human SF-268 cells assessed as cell growth at 1 uM incubated for 48 hrs by sulforhodamine B assay relative to control; conditions: read-out: Activity
[16] = tested on: SK-MEL-5; assay: Growth inhibition of human SK-MEL-5 cells assessed as cell growth at 1 uM incubated for 48 hrs by sulforhodamine B assay relative to control; conditions: read-out: Activity
[17] = tested on: UACC-257; assay: Growth inhibition of human UACC-257 cells assessed as cell growth at 1 uM incubated for 48 hrs by sulforhodamine B assay relative to control; conditions: read-out: Activity
[18] = tested on: OVCAR-4; assay: Growth inhibition of human OVCAR-4 cells assessed as cell growth at 1 uM incubated for 48 hrs by sulforhodamine B assay relative to control; conditions: read-out: Activity
[19] = tested on: OVCAR-5; assay: Growth inhibition of human OVCAR-5 cells assessed as cell growth at 1 uM incubated for 48 hrs by sulforhodamine B assay relative to control; conditions: read-out: Activity
[20] = tested on: OVCAR-8; assay: Growth inhibition of human OVCAR-8 cells assessed as cell growth at 1 uM incubated for 48 hrs by sulforhodamine B assay relative to control; conditions: read-out: Activity
[21] = tested on: SN12C; assay: Growth inhibition of human SN12C cells assessed as cell growth at 1 uM incubated for 48 hrs by sulforhodamine B assay relative to control; conditions: read-out: Activity
[22] = tested on: MCF7; assay: Growth inhibition of human MCF7 cells assessed as cell growth at 1 uM incubated for 48 hrs by sulforhodamine B assay relative to control; conditions: read-out: Activity
[23] = tested on: T47D; assay: Growth inhibition of human T47D cells assessed as cell growth at 1 uM incubated for 48 hrs by sulforhodamine B assay relative to control; conditions: read-out: Activity
[24] = tested on: MOLT-4; assay: Growth inhibition of human MOLT-4 cells assessed as cell growth at 100 uM incubated for 48 hrs by sulforhodamine B assay relative to control; conditions: read-out: Activity
[25] = tested on: LOX IMVI; assay: Growth inhibition of human LOX IMVI cells assessed as cell growth at 100 uM incubated for 48 hrs by sulforhodamine B assay relative to control; conditions: read-out: Activity
[26] = tested on: IGROV-1; assay: Growth inhibition of human IGROV-1 cells assessed as cell growth at 100 uM incubated for 48 hrs by sulforhodamine B assay relative to control; conditions: read-out: Activity
[27] = tested on: PC-3; assay: Growth inhibition of human PC-3 cells assessed as cell growth at 100 uM incubated for 48 hrs by sulforhodamine B assay relative to control; conditions: read-out: Activity
[28] = tested on: DU-145; assay: Growth inhibition of human DU-145 cells assessed as cell growth at 100 uM incubated for 48 hrs by sulforhodamine B assay relative to control; conditions: read-out: Activity; outline: as §1
[29] = tested on: MDA-MB-468; assay: Growth inhibition of human MDA-MB-468 cells assessed as cell growth at 100 uM incubated for 48 hrs by sulforhodamine B assay relative to control; conditions: read-out: Activity
[30] = tested on: HOP-62; assay: Growth inhibition of human HOP-62 cells incubated for 48 hrs by sulforhodamine B assay
Outline: (§2)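 NCI60 panel at the NCI Developmental Therapeutics Program. Only compounds active in the 10 µM screen went to dose-response testing. GI50, the concentration giving 50% of maximal inhibition of proliferation, and TGI, the concentration giving total growth inhibition, were derived from the dose-response curves.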

[31] = tested on: NCI-H460; assay: Growth inhibition of human NCI-H460 cells incubated for 48 hrs by sulforhodamine B assay; outline: as §2
[32] = tested on: SF-295; assay: Growth inhibition of human SF-295 cells incubated for 48 hrs by sulforhodamine B assay
Outline: (§3)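 NCI DTP 60-line human tumour panel. Dose-response curves were run only for ligands active in the initial 10 µM screen. GI50 (concentration giving 50% of maximal inhibition of proliferation) and TGI (concentration giving total growth inhibition) were derived from these curves.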

[33] = tested on: SK-MEL-5; assay: Growth inhibition of human SK-MEL-5 cells incubated for 48 hrs by sulforhodamine B assay; outline: as §3
[34] = tested on: IGROV-1; assay: Growth inhibition of human IGROV-1 cells incubated for 48 hrs by sulforhodamine B assay; outline: as §2
[35] = tested on: SK-OV-3; assay: Growth inhibition of human SK-OV-3 cells incubated for 48 hrs by sulforhodamine B assay; conditions: for CC50: read-out: LC50 (the source's name); outline: as §3

## Nc1c(C(=O)Nc2ccccc2)sc2nc3c(cc12)CN(Cc1ccccc1)CC3
[1]
  growth at 0.01 µM: 93%
[2]
  growth at 0.01 µM: 100%
[3]
  growth at 0.01 µM: 93%
[4]
  growth at 0.01 µM: 98%
[5]
  growth at 0.01 µM: 96%
[6]
  growth at 0.01 µM: 95%
[7]
  growth at 0.01 µM: 93%
[8]
  growth at 0.01 µM: 88%
[9]
  growth at 0.1 µM: 84%
[10]
  growth at 0.1 µM: 94%
[11]
  growth at 0.1 µM: 100%
[12]
  growth at 1 µM: 91%
[13]
  growth at 1 µM: 88%
[14]
  growth at 1 µM: 86%
[15]
  growth at 1 µM: 85%
[16]
  growth at 1 µM: 95%
[17]
  growth at 1 µM: 84%
[18]
  growth at 1 µM: 66%
[19]
  growth at 1 µM: 93%
[20]
  growth at 1 µM: 98%
[21]
  growth at 1 µM: 87%
[22]
  growth at 1 µM: 82%
[23]
  growth at 1 µM: 83%
[24]
  growth at 100 µM: 18%
[25]
  growth at 100 µM: 20%
[26]
  growth at 100 µM: 32%
[27]
  growth at 100 µM: 23%
[28]
  growth at 100 µM: 16%
[29]
  growth at 100 µM: 22%
[30]
  GI50: 4110 nM
  LC50: > 100 µM
  TGI: 33.3 µM
[31]
  GI50: 7.51 µM
  LC50: > 100 µM
  TGI: > 100 µM
[32]
  GI50: 5.45 µM
  LC50 (concentration killing 50% of cells): > 100 µM
  TGI: > 100 µM
[33]
  GI50: 9.58 µM
  LC50: > 100 µM
  TGI: > 100 µM
[34]
  GI50: 37.8 µM
  LC50: > 100 µM
  TGI: > 100 µM
[35]
  GI50: 3.53 µM
  TGI: > 100 µM
  CC50: > 100 µM

## COc1cccc(NC(=O)c2sc3nc4c(cc3c2N)CN(Cc2ccccc2)CC4)c1
[1]
  growth at 0.01 µM: 101%
[2]
  growth at 0.01 µM: 91%
[3]
  growth at 0.01 µM: 98%
[4]
  growth at 0.01 µM: 107%
[5]
  growth at 0.01 µM: 90%
[6]
  growth at 0.01 µM: 94%
[7]
  growth at 0.01 µM: 88%
[8]
  growth at 0.01 µM: 88%
[9]
  growth at 0.1 µM: 86%
[10]
  growth at 0.1 µM: 93%
[11]
  growth at 0.1 µM: 98%
[12]
  growth at 1 µM: 74%
[13]
  growth at 1 µM: 64%
[14]
  growth at 1 µM: 57%
[15]
  growth at 1 µM: 91%
[16]
  growth at 1 µM: 58%
[17]
  growth at 1 µM: 78%
[18]
  growth at 1 µM: 78%
[19]
  growth at 1 µM: 95%
[20]
  growth at 1 µM: 90%
[21]
  growth at 1 µM: 85%
[22]
  growth at 1 µM: 40%
[23]
  growth at 1 µM: 71%
[24]
  growth at 100 µM: 13%
[25]
  growth at 100 µM: -15%
[26]
  growth at 100 µM: 4%
[27]
  growth at 100 µM: -2%
[28]
  growth at 100 µM: -61%
[29]
  growth at 100 µM: -8%
[30]
  GI50: 1830 nM
  LC50: 41.1 µM
  TGI: 6.47 µM
[31]
  GI50: 4.18 µM
  LC50: > 100 µM
  TGI: 30.9 µM
[32]
  GI50: 3.05 µM
  LC50 (concentration killing 50% of cells): 94.3 µM
  TGI: 19.4 µM
[33]
  GI50: 2.15 µM
  LC50: > 100 µM
  TGI: 31.9 µM
[34]
  GI50: 18.5 µM
  LC50: > 100 µM
  TGI: > 100 µM
[35]
  GI50: 2.78 µM
  TGI: 14 µM
  CC50: 62.5 µM
